Reference: ChEMBL document CHEMBL1137004, “Discovery of novel motilin antagonists: Conversion of tetrapeptide leads to orally available peptidomimetics” (Bioorg Med Chem Lett, 2009)
Active and inactive are the calls of the source. The calls are words filed in the database; no cut-off is given here. Where a SMILES comes first, the peptide text is derived from it.

Key:
Motilin receptor [1] = target: T1, Motilin receptor (Oryctolagus cuniculus, UniProt A5A4K8); test: Displacement of [125I]motilin from MTL receptor in rabbit duodenum homogenate
T1 sequence (A5A4K8 whole entry): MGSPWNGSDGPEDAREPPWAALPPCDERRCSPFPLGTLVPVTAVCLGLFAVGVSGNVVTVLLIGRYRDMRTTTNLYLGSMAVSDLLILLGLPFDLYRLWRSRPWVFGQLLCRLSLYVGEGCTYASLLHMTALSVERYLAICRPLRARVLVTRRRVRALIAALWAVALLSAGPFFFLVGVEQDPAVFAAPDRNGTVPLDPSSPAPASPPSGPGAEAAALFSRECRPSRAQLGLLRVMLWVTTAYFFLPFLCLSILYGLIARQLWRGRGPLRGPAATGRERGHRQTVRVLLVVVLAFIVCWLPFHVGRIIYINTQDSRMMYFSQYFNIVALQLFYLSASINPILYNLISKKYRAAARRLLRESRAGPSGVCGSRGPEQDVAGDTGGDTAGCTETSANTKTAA
Procedure, shortened: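 Tissue homogenate incubated at 25 °C with 25 pM [¹²⁵I]motilin for 120 min. Stopped with ice-cold buffer, then bound and free ligand separated by centrifugation at 1500g for 5 min. Pellet washed with ice-cold buffer and counted by gamma counter. IC₅₀ is the concentration displacing 50% of ¹²⁵I-motilin binding.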

Motilin receptor [2] = target: T1, Motilin receptor; test: Antagonist activity at MTL receptor in rabbit duodenum homogenate; type: functional, tissue-based; conditions: read-out: pA2 (converted)
[3] = Oral bioavailability in rat at 10 mg/kg; type: ADME, organism-based; conditions: in vivo
[4] = Metabolic stability in rat liver S9 fraction assessed as compound remaining after 30 mins; type: ADME, subcellular; conditions: read-out: Stability
Procedure, shortened: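 Compound incubated with rat liver S-9 for 30 min at 37 °C. Stability is expressed as residual % of compound.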

Canis familiaris [5] = test: Suppression of MTL receptor-mediated motilin-induced colonic motility in conscious dog 5 mg/kg administered 30 mins before motilin challenge; type: functional, organism-based; set-up: dose 5 mg/kg; conditions: Canis lupus familiaris
[6] = Apparent permeability across human Caco-2 cells at pH 6.8; type: ADME, cell-based; conditions: Caco-2, pH 6.8
Canis familiaris [7] = test: Suppression of MTL receptor-mediated motilin-induced gastric motility in conscious dog 5 mg/kg administered 30 mins before motilin challenge; type: functional, organism-based; set-up: dose 5 mg/kg; conditions: Canis lupus familiaris; Stomach

SMILES | IC50 (Motilin receptor [1]) [nM] | Kb (Motilin receptor [2]) [nM] | bioavailability [3] [%] | remaining at 0.5 h [4] [%] | Activity (Canis familiaris [5]) | Papp [6] [×10⁻⁶ cm/s] | Activity (Canis familiaris [7])
CC(C)(C)c1cc(C[C@H](NC(=O)[C@H](Cc2ccccc2)NC(=O)[C@@H](N)Cc2ccccc2)C(N)=O)ccc1O (HELM PEPTIDE1{F.F.[CC(C)(C)c1cc(C[C@H](N[*:1])C(=O)[*:2])ccc1O].[am]}$$$$V2.0) | 6 | 63.1 | – | – | – | – | –
CC(C)C[C@H](NC(=O)[C@@H](N)Cc1ccccc1)C(=O)N[C@@H](Cc1ccc(O)c(C(C)(C)C)c1)C(N)=O (HELM PEPTIDE1{F.L.[CC(C)(C)c1cc(C[C@H](N[*:1])C(=O)[*:2])ccc1O].[am]}$$$$V2.0) | 27 | 50.1 | – | – | – | – | –
CC(C)[C@H](NC(=O)[C@@H](N)Cc1ccccc1)C(=O)N[C@@H](Cc1ccc(O)c(C(C)(C)C)c1)C(N)=O (HELM PEPTIDE1{F.V.[CC(C)(C)c1cc(C[C@H](N[*:1])C(=O)[*:2])ccc1O].[am]}$$$$V2.0) | 46 | 126 | – | – | – | – | –
CC(C)[C@@H](C(=O)N[C@@H](Cc1ccc(O)c(C(C)(C)C)c1)C(N)=O)N(C)C(=O)[C@@H](N)Cc1ccccc1 (HELM PEPTIDE1{F.[meV].[CC(C)(C)c1cc(C[C@H](N[*:1])C(=O)[*:2])ccc1O].[am]}$$$$V2.0) | 1.1 | 12.6 | 6 | 69 | – | – | –
C[C@H](NC(=O)[C@@H](N)Cc1ccccc1)C(=O)N[C@@H](Cc1ccc(O)c(C(C)(C)C)c1)C(N)=O (HELM PEPTIDE1{F.A.[CC(C)(C)c1cc(C[C@H](N[*:1])C(=O)[*:2])ccc1O].[am]}$$$$V2.0) | 185 | > 1000 | – | – | – | – | –
CC(C)(C)c1cc(C[C@@H]2NC(=O)[C@@H](NC(=O)[C@@H](N)Cc3ccccc3)CCCCCC(=O)CCNC2=O)ccc1O | 12 | 39.8 | – | – | – | – | –
CC(C)[C@H](NC(=O)[C@@H](N)Cc1ccccc1)C(=O)N(C)[C@@H](Cc1ccc(O)c(C(C)(C)C)c1)C(N)=O (HELM PEPTIDE1{F.V.[CN([C@@H](Cc1ccc(O)c(C(C)(C)C)c1)C(=O)[*:2])[*:1]].[am]}$$$$V2.0) | 24 | 63.1 | – | 7 | – | – | –
CC(C)(C)c1cc(C[C@H](NC(=O)[C@@H](NC(=O)[C@@H](N)Cc2ccccc2)c2ccccc2)C(N)=O)ccc1O (HELM PEPTIDE1{F.[Phg].[CC(C)(C)c1cc(C[C@H](N[*:1])C(=O)[*:2])ccc1O].[am]}$$$$V2.0) | 12 | 15.8 | – | – | – | – | –
CC(C)[C@@H](C(=O)N[C@H](C)Cc1ccc(O)c(C(C)(C)C)c1)N(C)C(=O)[C@@H](N)Cc1ccccc1 | 1.9 | 3.98 | 65 | 100 | Active | 12.1 | Active
CC(C)[C@@H](C(=O)N(C)[C@@H](Cc1ccc(O)c(C(C)(C)C)c1)C(N)=O)N(C)C(=O)[C@@H](N)Cc1ccccc1 (HELM PEPTIDE1{F.[meV].[CN([C@@H](Cc1ccc(O)c(C(C)(C)C)c1)C(=O)[*:2])[*:1]].[am]}$$$$V2.0) | 4.3 | 2.51 | 30 | 80 | Active | 2.31 | Active
